The EC50 is the concentration needed to bring the measured effect to its halfway point. High values mean weaker potency, low ones greater potency.

For assay [1], the system named is Cricetinae gen. sp. Description: Compound was evaluated for potency in SP-E system and relative potency was determined against Hamster urinary bladder. It counts as functional, Cricetulus griseus. An outline of the steps: (§1)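 Isolated tissue (hamster urinary bladder or rat duodenum) in 10-mL bath of Tyrode's solution gassed with 95% O2-5% CO2 at 34 °C; isotonic contraction recorded. Duodenum: peptides applied at 2-3-min intervals, contact under 30 s. Bladder: 15-30-min intervals, contact 1-3 min.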

The species named for assay [2] is Rattus norvegicus. In words: Compound was evaluated for effective dose against rat duodenum. It is filed as functional. In outline:
as §1

In assay [3] the test system is Cricetinae gen. sp. Description: Compound was evaluated for effective dose against hamster bladder. It counts as functional, Cricetulus griseus. An outline of the steps:
as §1

The species entered for assay [4] is Cavia porcellus. In words: Compound was evaluated for potency relative to neurokinin B against SP-N system (enteric nerves of Guinea pig ileum). It is filed as functional. In outline:
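Neuronal SP-N receptor of guinea pig ileum assayed after desensitizing the muscular receptor with substance P methyl ester 10⁻⁷ M (2-min preincubation). Tissue in Tyrode's solution, 95% O2-5% CO2, 34 °C; isotonic contractions; peptides at 2-3-min intervals, under 30 s contact.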

The species entered for assay [5] is Cavia porcellus. In words: Compound was evaluated for effective dose against guinea pig ileum. It counts as functional. An outline of the steps:
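Guinea pig ileum in 10-mL bath of Tyrode's solution, 95% O2-5% CO2, 34 °C, with atropine 10⁻⁶ M present (muscular SP-P receptor); isotonic contractions; peptides applied at 2-3-min intervals, contact under 30 s.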

The species named for assay [6] is Rattus norvegicus. Description: Compound was evaluated for potency in SP-E system and relative potency was determined against rat duodenum. It is filed as functional. An outline of the steps: as §1

Take `CSCC[C@H](NC(=O)[C@H](CC(C)C)NC(=O)CNC(=O)[C@@H](NC(=O)[C@H](Cc1ccccc1)NC(=O)[C@H](Cc1ccccc1)NC(=O)[C@H](CC(=O)O)NC(=O)[C@H](Cc1c[nH]cn1)NC(=O)[C@H](CCSC)NC(=O)[C@@H](N)CC(=O)O)C(C)C)C(N)=O` [NEUROKININ B]: the Relative potency with Cricetinae gen. sp. [1], in the assay listed under Cavia porcellus [4] and in the assay filed under Rattus norvegicus [6] was 1 in each case. Besides, the EC50 in the assay filed under Rattus norvegicus [2] was found to be 6.5 nM; in the assay with Cricetinae gen. sp. [3], 50 nM; in the assay listed under Cavia porcellus [5], 1.5 nM.
With `CSCC[C@H](NC(=O)[C@H](CC(C)C)NC(=O)CNC(=O)[C@@H](NC(=O)[C@H](Cc1ccccc1)NC(=O)[C@H](CO)NC(=O)[C@H](CC(=O)O)NC(=O)[C@@H](NC(=O)[C@H](CCCCN)NC(=O)[C@@H](N)Cc1c[nH]cn1)[C@@H](C)O)C(C)C)C(N)=O` [NEUROKININ A], the results for the Relative potency in the assay on Cricetinae gen. sp. [1], in the assay listed under Cavia porcellus [4] and in the assay filed under Rattus norvegicus [6] were 1, 0.04 and 0.3, respectively.
